Measurements as given in ChEMBL document CHEMBL1144917, “Synthetic, nondegradable diadenosine polyphosphates and diinosine polyphosphates: their effects on insulin-secreting cells and cultured vascular smooth muscle cells” (J Med Chem, 2003).

How the values were obtained:
INS1 [1] = test: Percent of compound radioactivity ([3H]-Ap4A Degradation), in presence of added Ap4A, in the incubation medium of INS-1 cell membranes; type: functional, cell-based; set-up: concentration or dose not given beside the values
How it was run: (§1)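 Membranes from half-confluent INS-1 cells incubated 10 min at 37 °C in KRH buffer with 5.6 mM glucose, 0.31 μM [3H]Ap4A, with or without 30 μM unlabeled nucleotide. Medium aliquot mixed with unlabeled standards, TLC on silica gel in dioxane/conc. ammonia/water (6:1:4) for 2 h. UV-located spots cut out and scintillation counted. Reported as percent of radioactivity per species; mean ± SE of two experiments.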

INS1 [2] = test: Percent of compound radioactivity ([3H]-Ap4A Degradation), in presence of added Ap(s)pCHClpp(s)A, in the incubation medium of INS-1 cell membranes; type: functional, cell-based; how it was run: as §1
Rattus norvegicus [3] = species: Rattus norvegicus; test: Percent of compound radioactivity ([3H]-Ap4A Degradation), in presence of added Ap(s)pCHClpp(s)A, in heparinized rat plasma; type: functional; set-up: concentration or dose not given beside the values
How it was run: (§2)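 Heparinized rat plasma (40 μL) incubated 15 min with 10 nM [3H]Ap4A plus 3 μL saline or 3 μL of a 1 mM analogue solution. Products resolved by TLC on silica gel in dioxane/conc. ammonia/water (6:1:4) alongside unlabeled standards, and spots scintillation counted. Reported as percent of radioactivity per species; mean ± SE of two experiments.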

Rattus norvegicus [4] = species: Rattus norvegicus; test: Percent of compound radioactivity ([3H]-Ap4A Degradation), in presence of added Ap(s)pCH2pp(s)A, in heparinized rat plasma; type: functional; set-up: concentration or dose not given beside the values; how it was run: as §2
Rattus norvegicus [5] = species: Rattus norvegicus; test: Percent of compound radioactivity ([3H]-Ap4A Degradation) in heparinized rat plasma (saline); type: functional; how it was run: as §2
INS1 [6] = test: Percent of compound radioactivity ([3H]-Ap4A Degradation), in presence of added Ap(s)pCH2pp(s)A, in the incubation medium of INS-1 cell membranes; type: functional, cell-based; how it was run: as §1
INS1 [7] = test: Percent of compound radioactivity ([3H]-Ap4A Degradation), determined in the incubation medium of INS-1 cell membranes; type: functional, cell-based; set-up: concentration or dose not given beside the values; how it was run: as §1

Nc1ncnc2c1ncn2[C@@H]1O[C@H](COP(=O)(O)OP(=O)(O)OP(=O)(O)OP(=O)(O)OC[C@H]2O[C@@H](n3cnc4c(N)ncnc43)[C@H](O)[C@@H]2O)[C@@H](O)[C@H]1O
Radioactivity (INS1 [1]): 70% | Radioactivity (INS1 [2]): 61.3% | Radioactivity (Rattus norvegicus [3]): 26.5% | Radioactivity (Rattus norvegicus [4]): 31.6% | Radioactivity (Rattus norvegicus [5]): 21.5% | Radioactivity (INS1 [6]): 54.9% | Radioactivity (INS1 [7]): 52.4%

Nc1ncnc2c1ncn2[C@@H]1O[C@H](COP(=O)(O)OP(=O)(O)O)[C@@H](O)[C@H]1O
Radioactivity (INS1 [1]): 7.8% | Radioactivity (INS1 [2]): 8.8% | Radioactivity (Rattus norvegicus [3]): 30.6% | Radioactivity (Rattus norvegicus [4]): 27.4% | Radioactivity (Rattus norvegicus [5]): 22.3% | Radioactivity (INS1 [6]): 9.3% | Radioactivity (INS1 [7]): 11.3%

Nc1ncnc2c1ncn2[C@@H]1O[C@H](CO)[C@@H](O)[C@H]1O
Radioactivity (INS1 [1]): 15.1% | Radioactivity (INS1 [2]): 14.3% | Radioactivity (Rattus norvegicus [3]): < 1% | Radioactivity (Rattus norvegicus [4]): < 1% | Radioactivity (Rattus norvegicus [5]): < 1% | Radioactivity (INS1 [6]): 19.4% | Radioactivity (INS1 [7]): 22.4%

Nc1ncnc2c1ncn2[C@@H]1O[C@H](COP(=O)(O)OP(=O)(O)OP(=O)(O)O)[C@@H](O)[C@H]1O
Radioactivity (INS1 [1]): 4% | Radioactivity (Rattus norvegicus [3]): 40.5% | Radioactivity (Rattus norvegicus [4]): 37.6% | Radioactivity (Rattus norvegicus [5]): 42.1% | Radioactivity (INS1 [6]): 8.2% | Radioactivity (INS1 [7]): 8.4%

Nc1ncnc2c1ncn2[C@@H]1O[C@H](COP(=O)(O)O)[C@@H](O)[C@H]1O
Radioactivity (INS1 [1]): 0.8% | Radioactivity (Rattus norvegicus [3]): 2.31% | Radioactivity (Rattus norvegicus [4]): 1.98% | Radioactivity (Rattus norvegicus [5]): 2.4% | Radioactivity (INS1 [7]): 5.3%
